Laboratory results published in the EternaBench riboswitch data.

Tested on: MS2 coat protein
Assay: apparent Kd, MS2 coat protein; higher = weaker binding; RNA-MaP array; FMN 200 µM where present
How it was run: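 The apparent Kd is reported as the median of filtered per-cluster binding-curve fits. To get these curves, designs transcribed by stalled E. coli RNA polymerase on Illumina sequencing-chip clusters were titrated with SNAP-549-labelled MS2 coat protein from 0.7 or 1.5 nM, doubling to 3 µM. Titrations were run without and then with constant ligand in 100 mM Tris-HCl pH 7.5, 80 mM KCl, 4 mM MgCl2, BSA, DTT, yeast tRNA and Tween-20, and green signal was normalised to red-channel RNA signal and control-cluster median Fmax.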

[1] = designed as: OFF switch for flavin mononucleotide, no ligand
[2] = ligand present: flavin mononucleotide, designed as: OFF switch for flavin mononucleotide
[3] = designed as: ON switch for flavin mononucleotide, no ligand
[4] = ligand present: flavin mononucleotide, designed as: ON switch for flavin mononucleotide

Sequence: GGACCGCUUAGAAUUAGCGGCCGGCAGGAUAUGACAUGAGGAUCACCCAUGUGAACUCCAUUGGGUCAGAAGGGCCACGACACA
- apparent Kd [1]: 0.0239 µM
- apparent Kd [2]: 0.0864 µM

Sequence: GGACGUCACAUUAACAUGAGGAUCACCCAUGUCAAAAGACAUGAGGAUAUGCAUCCUAAUUGGAUGCAGAAGGCAUGGACGUCC
- apparent Kd [3]: 0.449 µM
- apparent Kd [4]: 0.035 µM

Sequence: GGACGUCGCAUAAACAUGAGGAUCACCCAUGUAACUAGACAUGAGGAUAUGGAUCCUAAUUGGAUCCAGAAGGUAUGGACGUCC
- apparent Kd [3]: 0.298 µM
- apparent Kd [4]: 0.2 µM

Sequence: GGACUGGACUAGAAGGGUGAUGCGCUCGCAGACACAGGAUAUAGUCACAUGAGGAUCACCCAUGUCGGUCCAAGUGAAGAAACU
- apparent Kd [3]: 0.0982 µM
- apparent Kd [4]: 0.0244 µM

Sequence: GGAGAGGAAACAUGAGGAUCACCCAUGUGAGUGGUCCGAAGAUAGGAUAUCCACACGAGAAGUGUGGAGAAGGAUCACCUCUCC
- apparent Kd [1]: 0.746 µM
- apparent Kd [2]: 0.571 µM

Sequence: GGAGAGGUAGGAUAUGGAGCUUAGAACAUGAGGAUCACCCAUGUAGGACCACAUGAUUUGCCAGAAGGACCAGUCC
- apparent Kd [1]: 0.421 µM
- apparent Kd [2]: 0.558 µM

Sequence: GGAGAUACAUGAGGAUCACCCAUGUAGGAUAUCGGGCCUAUAUAUGGCGAAAGCCAUAUAUAGGCCGAGAAGGGCGUACACACC
- apparent Kd [1]: 0.00807 µM
- apparent Kd [2]: 0.00752 µM

Sequence: GGAGCACAUAUAAACAUGAGGAUCACCCAUGUCAAAAGACAUGAGGAUAUGGAUCGGAAAACGAUCUAGAAGGCAUGGUGCUCC
- apparent Kd [3]: 0.644 µM
- apparent Kd [4]: 0.0295 µM

Sequence: GGAGCAUAUGUCAGGAUAUCGUGGUCGAUAGAUCACGAGAAGGGACAUGAGGAUCACCCAUGUCUGUCCGCUCC
- apparent Kd [1]: 0.0142 µM
- apparent Kd [2]: 0.0164 µM

Sequence: GGAGCCGGCACCGAGGAUAUUCAUAUUAAAACAUGAGGAUCACCCAUGUAGGCCAGAAGGCCUUGGGAGAAGGCGGACCGGCUCG
- apparent Kd [3]: 0.654 µM
- apparent Kd [4]: 0.0311 µM

Sequence: GGAGCCGGCACGGAGGAUAUUCAUAUUAAAACAUGAGGAUCACCCAUGUAGGCCAGAAGGCCUUGGGAGAAGGCCGAUCGGCUCG
- apparent Kd [3]: 0.45 µM
- apparent Kd [4]: 0.0297 µM

Sequence: GGAGCCGGCACUGAGGAUAUUCAUAUUAAAACAUGAGGAUCACCCAUGUAGGCCAGAAGGCCUUGGGAGAAGGCAGGUCGACUCG
- apparent Kd [3]: 0.406 µM
- apparent Kd [4]: 0.0289 µM

Sequence: GGAGCUCACAUCUACAUGAGGAUCACCCAUGUCAAAAGACAUGAGGAUAUGCAUCCUAAUUGGAUGCAGAAGGCAUGGAGCUCC
- apparent Kd [3]: 0.946 µM
- apparent Kd [4]: 0.0574 µM

Sequence: GGAGGACGAAACAUGAGGAUCACCCAUGUGUUAUAAUUAAUAUAGGAUAUGUUUAUACUUUUUGGGCAGAAGGAUGAUAAUGUU
- apparent Kd [3]: 0.0222 µM
- apparent Kd [4]: 0.0197 µM

Sequence: GGAGGGACAGCAGGAUAUGAGUGGGACGCACUGUGUACGCGGGUGUGGAUGUCAGAAGGGCUGACAUGAGGAUCACCCAUGUAA
- apparent Kd [3]: 0.114 µM
- apparent Kd [4]: 0.0554 µM

Sequence: GGAUAAGACAGAGGAUAUACGUGCUAGAGAUACUAGCAAAAUUUCCUCACAUGAGGAUCACCCAUGUAGAAGGCUGUCCUAUCG
- apparent Kd [1]: 0.0169 µM
- apparent Kd [2]: 0.291 µM

Sequence: GGAUAGGACAGAGGAUAUACCGAUAGGAUCUACUAUCGAACAAUUCUCACAUGAGGAUCACCCAUGUAGAAGGCUGUCCUAUCG
- apparent Kd [1]: 0.0166 µM
- apparent Kd [2]: 0.0294 µM

Sequence: GGAUAGGACAGAGGAUAUACGUCCUAGAGAUACUAGCAAAAUUUCCUCACAUGAGGAUCACCCAUGUAGAAGGCUGUCCUAUCG
- apparent Kd [1]: 0.0126 µM
- apparent Kd [2]: 0.141 µM

Sequence: GGAUAGGACAGAGGAUAUACGUGCUAGAGAGACUAGCAAAAUUUCCUCACAUGAGGAUCACCCAUGUAGAAGGCUGUCCUAUCG
- apparent Kd [1]: 0.0163 µM
- apparent Kd [2]: 0.432 µM

Sequence: GGAUAGGACAGAGGAUAUACGUGCUAGAGAUACUAGCAAAAUUUCCUCACAUGAGGAUCACCCAUGUAGAAGGCUGUUCUAUCG
- apparent Kd [1]: 0.0146 µM
- apparent Kd [2]: 0.473 µM

Sequence: GGAUAGGACAGAGGAUAUAUGUGCUAGAGAUACUAGCAAAAUUUCCUCACAUGAGGAUCACCCAUGUAGAAGGCUGUCCUAUCG
- apparent Kd [1]: 0.0129 µM
- apparent Kd [2]: 0.022 µM

Sequence: GGAUAGGCCAGAGGAUAUACGUGCUAGAGAUACUAGCAAAAUUUCCUCACAUGAGGAUCACCCAUGUAGAAGGCUGUCCUAUCG
- apparent Kd [1]: 0.00731 µM
- apparent Kd [2]: 0.0499 µM

Sequence: GGAUCGAAUGUGAGGAUAUACCACUGGAUACAGUGGUAGAAGGCACAUGAGGAUCACCCAUGUCUCUACGAUCC
- apparent Kd [1]: 0.0196 µM
- apparent Kd [2]: 0.111 µM

Sequence: GGAUCGAGUGUGAGGAUAUGCAGGUCCUUGGAUCUGCAGAAGGCACAUGAGGAUCACCCAUGUGGAAACGGUCC
- apparent Kd [1]: 0.0642 µM
- apparent Kd [2]: 0.567 µM

Sequence: GGAUCUUGGGUCAGGAUAUGCUGAUAGUUAUGUCAGCAGAAGGGACAUGAGGAUCACCCAUGUGCUUGGUUUUG
- apparent Kd [1]: 0.0129 µM
- apparent Kd [2]: 0.0396 µM

Sequence: GGAUGACAAAGUCAUCCAAAUCGAACAUGAGGAUCACCCAUGUAGGAUAUGGUACUCAAAGAGUACCAGAAGGACAUGUGCUUU
- apparent Kd [1]: 0.04 µM
- apparent Kd [2]: 0.191 µM

Sequence: GGAUGACAAAGUCAUCCAAUACGAACAUGAGGAUCACCCAUGUAGGAUAUGCAACUCAAAGAGUUGCAGAAGGACAUGUGUCUU
- apparent Kd [1]: 0.0289 µM
- apparent Kd [2]: 0.128 µM

Sequence: GGAUGACAAAGUCAUCCAUAACGAACAUGAGGAUCACCCAUGUAGGAUAUGCAACUCAAAGAGUUGCAGAAGGACAUGUGCCUU
- apparent Kd [1]: 0.0346 µM
- apparent Kd [2]: 0.273 µM
